Activity calls are given as the source filed them.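 Rule for the calls, unless noted: active = mean duplicate potentiation above the buffer control mean plus 5 SD of buffer wells; inactive = the rest.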
What follows are molecules tested against Potassium voltage-gated channel subfamily KQT member 2 (Rattus norvegicus) (UniProt O88943) (assay: KCNQ2 thallium flux enhancement – KCNQ2-CHO-K1 cells, selectivity assay for KCNQ1 potentiator project (AID 493009;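 note: assay conditions were tuned for KCNQ1 rather than KCNQ2 modulators; signal is max minus min fluorescence divided by baseline after thallium stimulus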)). Settings: FluxOR thallium flux fluorescence, at 10 µM; stronger effect = higher value, scaled: buffer 0, activator control 100.
Chain of Potassium voltage-gated channel subfamily KQT member 2 (Rattus norvegicus) (O88943 whole entry, looked up): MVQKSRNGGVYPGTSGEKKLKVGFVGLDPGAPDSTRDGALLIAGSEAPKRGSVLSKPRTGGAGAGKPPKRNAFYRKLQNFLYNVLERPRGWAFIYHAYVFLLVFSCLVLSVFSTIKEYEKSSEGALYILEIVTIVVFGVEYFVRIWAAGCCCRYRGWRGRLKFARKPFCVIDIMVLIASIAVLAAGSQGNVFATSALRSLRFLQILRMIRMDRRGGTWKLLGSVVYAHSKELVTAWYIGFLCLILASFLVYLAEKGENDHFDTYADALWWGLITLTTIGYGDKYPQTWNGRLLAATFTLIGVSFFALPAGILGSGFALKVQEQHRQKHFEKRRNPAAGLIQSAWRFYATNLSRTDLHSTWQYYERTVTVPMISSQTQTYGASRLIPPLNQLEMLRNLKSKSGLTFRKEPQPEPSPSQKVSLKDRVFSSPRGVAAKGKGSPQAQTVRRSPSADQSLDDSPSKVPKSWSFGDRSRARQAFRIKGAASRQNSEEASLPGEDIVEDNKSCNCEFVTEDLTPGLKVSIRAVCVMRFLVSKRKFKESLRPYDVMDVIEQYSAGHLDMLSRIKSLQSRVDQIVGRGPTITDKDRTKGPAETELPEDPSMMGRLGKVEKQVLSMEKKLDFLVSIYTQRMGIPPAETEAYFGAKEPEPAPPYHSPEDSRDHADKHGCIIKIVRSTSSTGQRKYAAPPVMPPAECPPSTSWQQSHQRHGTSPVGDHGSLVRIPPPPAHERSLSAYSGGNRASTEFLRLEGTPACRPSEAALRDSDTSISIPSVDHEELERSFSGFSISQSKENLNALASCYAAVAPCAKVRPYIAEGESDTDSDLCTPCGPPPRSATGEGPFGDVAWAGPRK

outcome, inactive:
COc1ccc(OC)c(NC(=S)NC(=O)c2ccc(Br)o2)c1
Cc1ccc(-c2ccc(/C=C3\C(=O)ON=C3c3ccccc3)o2)c([N+](=O)[O-])c1
Cc1nc(NC(=S)NC(=O)c2ccccc2)sc1C
CN1CCN(c2ccc(S(=O)(=O)N3CCCCC3)cc2NC(=O)COc2cccc(Cl)c2)CC1
O=C(NC(=S)Nc1nc2c(s1)CCCC2)c1ccccc1
Cc1ccc(-n2ncc(C(=O)Nc3cc(Cl)cc(Cl)c3)c2C2CCNCC2)cc1C
CN(CC(=O)NCc1ccccc1Cl)CC(=O)Nc1cccc(F)c1
CN(C)c1ccnc(N(Cc2ccccc2)Cc2ccccc2)c1C#N
COc1ccc(C2CC(c3c(-c4ccccc4)c4cc(Cl)ccc4[nH]c3=O)=NN2S(C)(=O)=O)cc1OC (stereo not given)
CCC1CCCCN1CCCNC(=O)CSc1nc2nc(C)c(Cc3ccccc3)c(C)n2n1 (stereo not given)
CCOC(=O)C1=C(CC)Nc2ccccc2N=C1NC(=O)CCNC(C)=O
O=C(CCN1Cc2ccccc2C1)c1ccc2c(c1)OCCO2
COc1cc(OC)cc(C(=O)N2CC(=O)Nc3ccccc32)c1
COc1cc(O)c2c(=O)c(-c3ccc(O[C@@H]4O[C@H](CO)[C@@H](O)[C@H](O)[C@H]4O)cc3)coc2c1
Cc1ccc(-c2nc(=S)c3c(n2Cc2ccco2)CC(C)(C)OC3)cc1
CCOC(=O)N1CCN(C(=S)NC(=O)c2ccc(F)c(F)c2)CC1
COC(=O)c1sc(NC(=S)NC(=O)c2cccc(C)c2)nc1C
S=c1[nH]nc(-c2cccs2)n1/N=C/c1cn(-c2ccccc2)nc1-c1ccccc1
COc1ccc(NC(=S)NCCC(c2ccccc2)c2ccccc2)c(OC)c1
CCOC(=O)c1[nH]c2cc(OC)c(OC)cc2c1NC(=O)CN(C)C1CCCCC1
Cc1ccc(C)c(N/C(N)=N/c2nc(C)cc(C)n2)c1
S=C(N/N=C/c1cccc2ccccc12)Nc1cccc(Cl)c1
CC(=O)Nc1ccc(NC(=O)CSC2=NS(=O)(=O)c3cc(Cl)ccc3N2)cc1
COc1ccc(-c2nnc(NC(=O)c3ccc(S(=O)(=O)N4CCCc5ccccc54)cc3)o2)cc1
COc1cc(OC)c(-n2cc(-c3ccc(Cl)cc3)[nH]c2=O)cc1Cl
CCn1c(SCC(=O)Nc2ccccc2F)nnc1-c1cnccn1
Cc1ccc(CNc2nc3c([nH]2)c(=O)n(C)c(=O)n3C)cc1
NS(=O)(=O)c1ccc(Sc2ccc3c(c2)CCC3)nc1
COc1nccnc1NS(=O)(=O)c1ccc(NC(=S)NC(=O)c2ccccc2F)cc1
Cc1ccc(C(=O)CSc2nnc3c4ccccc4nc(C(C)(C)C)n23)cc1
CC(C)CNC(=S)NC(=O)c1ccc([N+](=O)[O-])cc1
O=C1C(=O)N(CCCc2ccccc2)c2ccccc21
O=C(Nc1cccnc1)NC1CCCCC1
O=C(N/N=C/c1ccc(-c2ccccc2)o1)c1ccccc1O
O=C(Nc1ccccc1Br)c1ccccc1-c1ccccc1
O=C(NC(=S)Nc1ccccc1N1CCOCC1)c1ccc(-c2cc(Cl)ccc2Cl)o1

potentiation, active:
CCCn1c(=O)c(C(=O)NNC(=O)c2ccc(Cl)cc2Cl)c(O)c2ccccc21 154%
COc1ccccc1NC(=O)CC1C(=O)NCCN1C(=O)Nc1ccc(Cl)c(Cl)c1 (stereo not given) 157%
CCOC(=O)C(C(=O)OCC)C(C(=O)OCC)N1CCOCC1 (stereo not given) 171%
COc1ccc(OCCCC(=O)NNC(=O)CCN2CCN(c3ccccc3)CC2)cc1 142%

The molecules below were run against Potassium voltage-gated channel subfamily KQT member 1 (Homo sapiens) (UniProt P51787) (assay: KCNQ1 activators by electrophysiology – IonWorks patch clamp, KCNQ1-CHO cells, orthogonal assay for KCNQ1 potentiator project, confirmation (AID 493184;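 active = current rise at least 3 SD above the untreated control mean in each of two repeat wells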)). Settings: automated patch clamp current, at 10 µM; stronger effect = higher value.
Chain of Potassium voltage-gated channel subfamily KQT member 1 (Homo sapiens) (P51787 whole entry, looked up): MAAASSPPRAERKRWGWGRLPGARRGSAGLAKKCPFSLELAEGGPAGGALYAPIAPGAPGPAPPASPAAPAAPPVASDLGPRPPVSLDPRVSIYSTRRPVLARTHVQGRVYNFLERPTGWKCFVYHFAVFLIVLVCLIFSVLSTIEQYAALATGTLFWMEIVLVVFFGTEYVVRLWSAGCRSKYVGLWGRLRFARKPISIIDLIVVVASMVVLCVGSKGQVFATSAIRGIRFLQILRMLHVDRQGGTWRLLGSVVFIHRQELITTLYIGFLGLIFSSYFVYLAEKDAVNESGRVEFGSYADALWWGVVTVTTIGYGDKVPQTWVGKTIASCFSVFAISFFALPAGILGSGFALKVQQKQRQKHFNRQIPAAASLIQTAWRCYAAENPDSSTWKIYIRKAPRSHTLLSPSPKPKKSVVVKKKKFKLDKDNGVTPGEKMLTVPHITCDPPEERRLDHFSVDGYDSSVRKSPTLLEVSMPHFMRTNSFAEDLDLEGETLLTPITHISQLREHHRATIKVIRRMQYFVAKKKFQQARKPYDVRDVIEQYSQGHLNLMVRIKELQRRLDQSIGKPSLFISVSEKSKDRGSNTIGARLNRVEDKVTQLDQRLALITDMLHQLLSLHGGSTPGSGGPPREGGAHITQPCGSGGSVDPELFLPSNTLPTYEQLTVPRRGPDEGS
Outline: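 Assay system – CHO cells carrying KCNQ1 · Medium – pH 7.4 external bath · Probe or stimulus – depolarizing pulse to +40 mV from -90 mV · Compound dosing – one dose, 10 µM final · Measured by – automated perforated-patch electrophysiology · Measure – % potentiation of steady-state current relative to pre-compound · Repeats – two replicates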

outcome, inactive:
COc1ccc(OC)c(NC(=S)NC(=O)c2ccc(Br)o2)c1
Cc1ccc(-c2ccc(/C=C3\C(=O)ON=C3c3ccccc3)o2)c([N+](=O)[O-])c1
Cc1nc(NC(=S)NC(=O)c2ccccc2)sc1C
CN1CCN(c2ccc(S(=O)(=O)N3CCCCC3)cc2NC(=O)COc2cccc(Cl)c2)CC1
O=C(NC(=S)Nc1nc2c(s1)CCCC2)c1ccccc1
Cc1ccc(-n2ncc(C(=O)Nc3cc(Cl)cc(Cl)c3)c2C2CCNCC2)cc1C
CN(CC(=O)NCc1ccccc1Cl)CC(=O)Nc1cccc(F)c1
CN(C)c1ccnc(N(Cc2ccccc2)Cc2ccccc2)c1C#N
COc1ccc(C2CC(c3c(-c4ccccc4)c4cc(Cl)ccc4[nH]c3=O)=NN2S(C)(=O)=O)cc1OC (stereo not given)
CCCn1c(=O)c(C(=O)NNC(=O)c2ccc(Cl)cc2Cl)c(O)c2ccccc21
CCC1CCCCN1CCCNC(=O)CSc1nc2nc(C)c(Cc3ccccc3)c(C)n2n1 (stereo not given)
CCOC(=O)C1=C(CC)Nc2ccccc2N=C1NC(=O)CCNC(C)=O
O=C(CCN1Cc2ccccc2C1)c1ccc2c(c1)OCCO2
COc1cc(OC)cc(C(=O)N2CC(=O)Nc3ccccc32)c1
COc1cc(O)c2c(=O)c(-c3ccc(O[C@@H]4O[C@H](CO)[C@@H](O)[C@H](O)[C@H]4O)cc3)coc2c1
Cc1ccc(-c2nc(=S)c3c(n2Cc2ccco2)CC(C)(C)OC3)cc1
COc1ccccc1NC(=O)CC1C(=O)NCCN1C(=O)Nc1ccc(Cl)c(Cl)c1 (stereo not given)
CCOC(=O)C(C(=O)OCC)C(C(=O)OCC)N1CCOCC1 (stereo not given)
CCOC(=O)N1CCN(C(=S)NC(=O)c2ccc(F)c(F)c2)CC1
COC(=O)c1sc(NC(=S)NC(=O)c2cccc(C)c2)nc1C
COc1ccc(OCCCC(=O)NNC(=O)CCN2CCN(c3ccccc3)CC2)cc1
S=c1[nH]nc(-c2cccs2)n1/N=C/c1cn(-c2ccccc2)nc1-c1ccccc1
COc1ccc(NC(=S)NCCC(c2ccccc2)c2ccccc2)c(OC)c1
CCOC(=O)c1[nH]c2cc(OC)c(OC)cc2c1NC(=O)CN(C)C1CCCCC1
Cc1ccc(C)c(N/C(N)=N/c2nc(C)cc(C)n2)c1
S=C(N/N=C/c1cccc2ccccc12)Nc1cccc(Cl)c1
CC(=O)Nc1ccc(NC(=O)CSC2=NS(=O)(=O)c3cc(Cl)ccc3N2)cc1
COc1ccc(-c2nnc(NC(=O)c3ccc(S(=O)(=O)N4CCCc5ccccc54)cc3)o2)cc1
COc1cc(OC)c(-n2cc(-c3ccc(Cl)cc3)[nH]c2=O)cc1Cl
CCn1c(SCC(=O)Nc2ccccc2F)nnc1-c1cnccn1
Cc1ccc(CNc2nc3c([nH]2)c(=O)n(C)c(=O)n3C)cc1
NS(=O)(=O)c1ccc(Sc2ccc3c(c2)CCC3)nc1
COc1nccnc1NS(=O)(=O)c1ccc(NC(=S)NC(=O)c2ccccc2F)cc1
Cc1ccc(C(=O)CSc2nnc3c4ccccc4nc(C(C)(C)C)n23)cc1
CC(C)CNC(=S)NC(=O)c1ccc([N+](=O)[O-])cc1
O=C1C(=O)N(CCCc2ccccc2)c2ccccc21
O=C(Nc1cccnc1)NC1CCCCC1
O=C(N/N=C/c1ccc(-c2ccccc2)o1)c1ccccc1O
O=C(Nc1ccccc1Br)c1ccccc1-c1ccccc1
O=C(NC(=S)Nc1ccccc1N1CCOCC1)c1ccc(-c2cc(Cl)ccc2Cl)o1
